Test results from ChEMBL document CHEMBL1157589, “Antifungal 3,5-disubstituted furanones: From 5-acyloxymethyl to 5-alkylidene derivatives” (Bioorg Med Chem, 2010).
In brackets after ≈: the same amount, converted by molar mass.

Each compound was assayed on Candida albicans (assay: Antifungal activity against Candida albicans ATCC 90028 after 48 hrs by microdilution method). Settings: ATCC 90028, 48 h; call rule not given here.
Format: functional
How it was run: (§1)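 Yeasts held on Sabouraud dextrose agar. MIC by NCCLS M27-A broth microdilution in RPMI 1640 with L-glutamine, buffered with 0.165 M MOPS to pH 7.0. Compounds in DMSO (≤2% final), twofold dilutions 500–0.48. Final inoculum 5 × 10³ ± 0.2 cfu mL⁻¹. Incubated at 35 °C; absorbance at 540 nm read at 24 and 48 h. MIC is 80% growth inhibition versus control; run twice in duplicate.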

MIC80 [µM] | SMILES
> 125 | O=C1O/C(=C\c2ccccc2)C=C1c1ccc(Br)cc1
> 500 | O=C1O/C(=C\CCCO)C=C1c1ccc(Br)cc1

The compounds below were run on Clavispora lusitaniae (assay: Antifungal activity against Candida lusitaniae 2446/I after 24 hrs by microdilution method). Settings: not given.
Format: functional
How it was run: as §1

MIC80 [µM] | SMILES
> 125 | O=C1O/C(=C\c2ccccc2)C=C1c1ccc(Br)cc1
> 500 | O=C1O/C(=C\CCCO)C=C1c1ccc(Br)cc1

These compounds were tested on Lichtheimia corymbifera (assay: Antifungal activity against Absidia corymbifera 272 after 24 hrs by microdilution method). Settings: Lichtheimia corymbifera, 272, 24 h.
Format: functional
How it was run: (§2)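 Filamentous strains held on Sabouraud dextrose agar. NCCLS M27-A broth microdilution in RPMI 1640 with L-glutamine and 0.165 M MOPS, pH 7.0. DMSO diluent ≤2% final; twofold dilutions 500–0.48. Inoculum 5 × 10³ ± 0.2 cfu mL⁻¹ final.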

MIC80 [µM] | SMILES
> 125 | O=C1O/C(=C\c2ccccc2)C=C1c1ccc(Br)cc1
62.5 (≈ 19.3 µg/mL) | O=C1O/C(=C\CCCO)C=C1c1ccc(Br)cc1

Each compound was assayed on Trichophyton mentagrophytes (assay: Antifungal activity against Trichophyton mentagrophytes 445 after 72 hrs by microdilution method). Settings: Trichophyton mentagrophytes, 445, 72 h.
Format: functional
How it was run: (§3)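 Dermatophyte held on Sabouraud dextrose agar. M27-A microdilution in MOPS-buffered (0.165 M, pH 7.0) RPMI 1640 with L-glutamine. DMSO ≤2% final; twofold dilutions 500–0.48. Inoculum 5 × 10³ ± 0.2 cfu mL⁻¹ final. Incubated at 35 °C; MIC read visually at 72 and 120 h as 80% inhibition of control growth; determined twice in duplicate.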

MIC80 [µM] | SMILES
> 125 | O=C1O/C(=C\c2ccccc2)C=C1c1ccc(Br)cc1
62.5 (≈ 19.3 µg/mL) | O=C1O/C(=C\CCCO)C=C1c1ccc(Br)cc1

What follows are compounds tested on Nakaseomyces glabratus (assay: Antifungal activity against Candida glabrata 20/I after 48 hrs by microdilution method). Settings: not given.
Format: functional
How it was run: as §1

MIC80 [µM] | SMILES
> 125 | O=C1O/C(=C\c2ccccc2)C=C1c1ccc(Br)cc1
> 500 | O=C1O/C(=C\CCCO)C=C1c1ccc(Br)cc1

The compounds below were run on Candida tropicalis (assay: Antifungal activity against Candida tropicalis 156 after 24 hrs by microdilution method). Settings: Candida tropicalis, 156, 24 h.
Format: functional
How it was run: as §1

MIC80 [µM] | SMILES
> 125 | O=C1O/C(=C\c2ccccc2)C=C1c1ccc(Br)cc1
> 500 | O=C1O/C(=C\CCCO)C=C1c1ccc(Br)cc1

The compounds below were run on HeLa S3 (assay: Cytostatic activity against human HeLaS3 cells after 48 hrs by XTT assay). Settings: hela s3.

IC50 | SMILES
Not Active | O=C1O/C(=C\c2ccccc2)C=C1c1ccc(Br)cc1
Not Active | O=C1O/C(=C\CCCO)C=C1c1ccc(Br)cc1

These compounds were tested on CCRF-CEM (assay: Cytostatic activity against human CCRF-CEM cells after 72 hrs by XTT assay). Settings: ccrf-cem.
Format: functional, cell-based
How it was run: (§4)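 Leukemia cells (L1210 ATCC CCL 219, CCRF-CEM ATCC CCL 119, HL-60 ATCC CCL 240) grown in 24-well plates in RPMI 1640 with fetal calf serum. Growth assessed 72 h after drug addition. Viability measured by XTT spectrophotometric assay; potency given as IC50.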

IC50 | SMILES
Not Active | O=C1O/C(=C\c2ccccc2)C=C1c1ccc(Br)cc1
Not Active | O=C1O/C(=C\CCCO)C=C1c1ccc(Br)cc1

The compounds below were run on Nakaseomyces glabratus (assay: Antifungal activity against Candida glabrata 20/I after 24 hrs by microdilution method). Settings: not given.
Format: functional
How it was run: as §1

MIC80 [µM] | SMILES
> 125 | O=C1O/C(=C\c2ccccc2)C=C1c1ccc(Br)cc1
> 500 | O=C1O/C(=C\CCCO)C=C1c1ccc(Br)cc1

Each compound was assayed on Pichia kudriavzevii (assay: Antifungal activity against Candida krusei E28 after 24 hrs by microdilution method). Settings: E28, 24 h.
Format: functional
How it was run: as §1

MIC80 [µM] | SMILES
> 125 | O=C1O/C(=C\c2ccccc2)C=C1c1ccc(Br)cc1
> 500 | O=C1O/C(=C\CCCO)C=C1c1ccc(Br)cc1

The compounds below were run on Clavispora lusitaniae (assay: Antifungal activity against Candida lusitaniae 2446/I after 48 hrs by microdilution method). Settings: not given.
Format: functional
How it was run: as §1

MIC80 [µM] | SMILES
> 125 | O=C1O/C(=C\c2ccccc2)C=C1c1ccc(Br)cc1
> 500 | O=C1O/C(=C\CCCO)C=C1c1ccc(Br)cc1

What follows are compounds tested on Candida albicans (assay: Antifungal activity against Candida albicans ATCC 44859 after 24 hrs by microdilution method). Settings: ATCC 44859, 24 h.
Format: functional
How it was run: as §1

MIC80 [µM] | SMILES
> 125 | O=C1O/C(=C\c2ccccc2)C=C1c1ccc(Br)cc1
62.5 (≈ 19.3 µg/mL) | O=C1O/C(=C\CCCO)C=C1c1ccc(Br)cc1

These compounds were tested on Pichia kudriavzevii (assay: Antifungal activity against Candida krusei ATCC 6258 after 24 hrs by microdilution method). Settings: ATCC 6258, 24 h.
Format: functional
How it was run: as §1

MIC80 [µM] | SMILES
> 125 | O=C1O/C(=C\c2ccccc2)C=C1c1ccc(Br)cc1
> 500 | O=C1O/C(=C\CCCO)C=C1c1ccc(Br)cc1

Each compound was assayed on Lichtheimia corymbifera (assay: Antifungal activity against Absidia corymbifera 272 after 48 hrs by microdilution method). Settings: Lichtheimia corymbifera, 272, 48 h.
Format: functional
How it was run: as §2

MIC80 [µM] | SMILES
> 125 | O=C1O/C(=C\c2ccccc2)C=C1c1ccc(Br)cc1
62.5 (≈ 19.3 µg/mL) | O=C1O/C(=C\CCCO)C=C1c1ccc(Br)cc1

These compounds were tested on L1210 (assay: Cytostatic activity against mouse L1210 cells after 72 hrs by XTT assay). Settings: l1210.
Format: functional, cell-based
How it was run: as §4

IC50 | SMILES
Not Active | O=C1O/C(=C\c2ccccc2)C=C1c1ccc(Br)cc1
Not Active | O=C1O/C(=C\CCCO)C=C1c1ccc(Br)cc1

These compounds were tested on Candida parapsilosis (assay: Antifungal activity against Candida parapsilosis ATCC 22019 after 48 hrs by microdilution method). Settings: Lodderomyces parapsilosis, ATCC 22019, 48 h.
Format: functional
How it was run: as §1

MIC80 [µM] | SMILES
> 125 | O=C1O/C(=C\c2ccccc2)C=C1c1ccc(Br)cc1
> 500 | O=C1O/C(=C\CCCO)C=C1c1ccc(Br)cc1

The compounds below were run on Trichophyton mentagrophytes (assay: Antifungal activity against Trichophyton mentagrophytes 445 after 120 hrs by microdilution method). Settings: Trichophyton mentagrophytes, 445, 120 h.
Format: functional
How it was run: as §3

MIC80 [µM] | SMILES
> 125 | O=C1O/C(=C\c2ccccc2)C=C1c1ccc(Br)cc1
62.5 (≈ 19.3 µg/mL) | O=C1O/C(=C\CCCO)C=C1c1ccc(Br)cc1

Each compound was assayed on Candida albicans (assay: Antifungal activity against Candida albicans ATCC 90028 after 24 hrs by microdilution method). Settings: ATCC 90028, 24 h.
Format: functional
How it was run: as §1

MIC80 [µM] | SMILES
> 125 | O=C1O/C(=C\c2ccccc2)C=C1c1ccc(Br)cc1
> 500 | O=C1O/C(=C\CCCO)C=C1c1ccc(Br)cc1

Each compound was assayed on HL-60 (assay: Cytostatic activity against human HL60 cells after 72 hrs by XTT assay). Settings: hl-60.
Format: functional, cell-based
How it was run: as §4

IC50 | SMILES
Not Active | O=C1O/C(=C\c2ccccc2)C=C1c1ccc(Br)cc1
Not Active | O=C1O/C(=C\CCCO)C=C1c1ccc(Br)cc1

What follows are compounds tested on Aspergillus fumigatus (assay: Antifungal activity against Aspergillus fumigatus 231 after 24 hrs by microdilution method). Settings: Aspergillus fumigatus, 231, 24 h.
Format: functional
How it was run: as §2

MIC80 [µM] | SMILES
> 125 | O=C1O/C(=C\c2ccccc2)C=C1c1ccc(Br)cc1
> 500 | O=C1O/C(=C\CCCO)C=C1c1ccc(Br)cc1

These compounds were tested on Trichosporon beigelii (assay: Antifungal activity against Trichosporon beigelii 1188 after 24 hrs by microdilution method). Settings: Trichosporon beigelii, 1188, 24 h.
Format: functional
How it was run: as §1

MIC80 [µM] | SMILES
> 125 | O=C1O/C(=C\c2ccccc2)C=C1c1ccc(Br)cc1
> 500 | O=C1O/C(=C\CCCO)C=C1c1ccc(Br)cc1

Each compound was assayed on Pichia kudriavzevii (assay: Antifungal activity against Candida krusei ATCC 6258 after 48 hrs by microdilution method). Settings: ATCC 6258, 48 h.
Format: functional
How it was run: as §1

MIC80 [µM] | SMILES
> 125 | O=C1O/C(=C\c2ccccc2)C=C1c1ccc(Br)cc1
> 500 | O=C1O/C(=C\CCCO)C=C1c1ccc(Br)cc1

The compounds below were run on Candida parapsilosis (assay: Antifungal activity against Candida parapsilosis ATCC 22019 after 24 hrs by microdilution method). Settings: Lodderomyces parapsilosis, ATCC 22019, 24 h.
Format: functional
How it was run: as §1

MIC80 [µM] | SMILES
> 125 | O=C1O/C(=C\c2ccccc2)C=C1c1ccc(Br)cc1
> 500 | O=C1O/C(=C\CCCO)C=C1c1ccc(Br)cc1

What follows are compounds tested on Candida albicans (assay: Antifungal activity against Candida albicans ATCC 44859 after 48 hrs by microdilution method). Settings: ATCC 44859, 48 h.
Format: functional
How it was run: as §1

MIC80 [µM] | SMILES
> 125 | O=C1O/C(=C\c2ccccc2)C=C1c1ccc(Br)cc1
125 (≈ 38.6 µg/mL) | O=C1O/C(=C\CCCO)C=C1c1ccc(Br)cc1

The compounds below were run on Trichosporon beigelii (assay: Antifungal activity against Trichosporon beigelii 1188 after 48 hrs by microdilution method). Settings: Trichosporon beigelii, 1188, 48 h.
Format: functional
How it was run: as §1

MIC80 [µM] | SMILES
> 125 | O=C1O/C(=C\c2ccccc2)C=C1c1ccc(Br)cc1
> 500 | O=C1O/C(=C\CCCO)C=C1c1ccc(Br)cc1

What follows are compounds tested on Pichia kudriavzevii (assay: Antifungal activity against Candida krusei E28 after 48 hrs by microdilution method). Settings: E28, 48 h.
Format: functional
How it was run: as §1

MIC80 [µM] | SMILES
> 125 | O=C1O/C(=C\c2ccccc2)C=C1c1ccc(Br)cc1
> 500 | O=C1O/C(=C\CCCO)C=C1c1ccc(Br)cc1

These compounds were tested on Aspergillus fumigatus (assay: Antifungal activity against Aspergillus fumigatus 231 after 48 hrs by microdilution method). Settings: Aspergillus fumigatus, 231, 48 h.
Format: functional
How it was run: as §2

MIC80 [µM] | SMILES
> 125 | O=C1O/C(=C\c2ccccc2)C=C1c1ccc(Br)cc1
> 500 | O=C1O/C(=C\CCCO)C=C1c1ccc(Br)cc1

These compounds were tested on Candida tropicalis (assay: Antifungal activity against Candida tropicalis 156 after 48 hrs by microdilution method). Settings: Candida tropicalis, 156, 48 h.
Format: functional
How it was run: as §1

MIC80 [µM] | SMILES
> 125 | O=C1O/C(=C\c2ccccc2)C=C1c1ccc(Br)cc1
> 500 | O=C1O/C(=C\CCCO)C=C1c1ccc(Br)cc1
